According to ChEMBL document CHEMBL1165965, “Synthesis and structure-activity relationships of 1,2,3,4-tetrahydropyrido[2,3-b]pyrazines as potent and selective inhibitors of the anaplastic lymphoma kinase” (Bioorg Med Chem, 2010):

Columns and labels:
[1] = target: Mitogen-activated protein kinase kinase kinase 9 (Homo sapiens) (UniProt P80192); test: Inhibition of MLK1 at 1 uM
[2] = system: Phosphatidylinositol 4,5-bisphosphate 3-kinase catalytic subunit alpha isoform (Homo sapiens), P42336 [E545K]; test: Inhibition of PIK3CA E545K mutant at 1 uM
[3] = target: T1, Mitogen-activated protein kinase 12 (Homo sapiens) (UniProt P53778); test: Inhibition of p38-gamma at 1 uM
T1 sequence (whole entry): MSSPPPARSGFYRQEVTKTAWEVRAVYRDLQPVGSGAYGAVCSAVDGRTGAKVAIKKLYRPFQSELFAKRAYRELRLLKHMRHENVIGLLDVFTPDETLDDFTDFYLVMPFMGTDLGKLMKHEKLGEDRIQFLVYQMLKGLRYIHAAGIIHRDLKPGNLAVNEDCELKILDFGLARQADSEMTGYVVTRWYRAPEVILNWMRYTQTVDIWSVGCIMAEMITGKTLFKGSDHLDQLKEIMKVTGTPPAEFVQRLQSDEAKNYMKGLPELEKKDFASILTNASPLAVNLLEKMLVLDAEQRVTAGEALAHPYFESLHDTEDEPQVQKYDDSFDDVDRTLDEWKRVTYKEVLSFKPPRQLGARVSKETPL

[4] = target: Receptor-interacting serine/threonine-protein kinase 2 (Homo sapiens) (UniProt O43353); test: Inhibition of RIPK2 at 1 uM
[5] = target: Ribosomal protein S6 kinase alpha-1 (Homo sapiens) (UniProt Q15418); test: Inhibition of RPS6KA1 N-terminal domain1 at 1 uM
[6] = target: Calcium/calmodulin-dependent protein kinase type II subunit delta (Homo sapiens) (UniProt Q13557); test: Inhibition of CAMK2D at 1 uM
In short: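 Ambit KINOMEscan screen at a single concentration across a 250–400 kinase panel, recorded as percent inhibition. Selectivity was expressed as S(90), the fraction of kinases inhibited >90%.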

[7] = target: Serine/threonine-protein kinase PLK2 (Homo sapiens) (UniProt Q9NYY3); test: Inhibition of PLK2 at 1 uM
[8] = target: Microtubule-associated serine/threonine-protein kinase 1 (Homo sapiens) (UniProt Q9Y2H9); test: Inhibition of MAST1 at 1 uM
[9] = target: Ribosomal protein S6 kinase alpha-2 (Homo sapiens) (UniProt Q15349); test: Inhibition of RPS6KA2 C-terminal domain2 at 1 uM
[10] = target: T2, Serine/threonine-protein kinase TBK1 (Homo sapiens) (UniProt Q9UHD2); test: Inhibition of TBK1 at 1 uM
T2 sequence (whole entry): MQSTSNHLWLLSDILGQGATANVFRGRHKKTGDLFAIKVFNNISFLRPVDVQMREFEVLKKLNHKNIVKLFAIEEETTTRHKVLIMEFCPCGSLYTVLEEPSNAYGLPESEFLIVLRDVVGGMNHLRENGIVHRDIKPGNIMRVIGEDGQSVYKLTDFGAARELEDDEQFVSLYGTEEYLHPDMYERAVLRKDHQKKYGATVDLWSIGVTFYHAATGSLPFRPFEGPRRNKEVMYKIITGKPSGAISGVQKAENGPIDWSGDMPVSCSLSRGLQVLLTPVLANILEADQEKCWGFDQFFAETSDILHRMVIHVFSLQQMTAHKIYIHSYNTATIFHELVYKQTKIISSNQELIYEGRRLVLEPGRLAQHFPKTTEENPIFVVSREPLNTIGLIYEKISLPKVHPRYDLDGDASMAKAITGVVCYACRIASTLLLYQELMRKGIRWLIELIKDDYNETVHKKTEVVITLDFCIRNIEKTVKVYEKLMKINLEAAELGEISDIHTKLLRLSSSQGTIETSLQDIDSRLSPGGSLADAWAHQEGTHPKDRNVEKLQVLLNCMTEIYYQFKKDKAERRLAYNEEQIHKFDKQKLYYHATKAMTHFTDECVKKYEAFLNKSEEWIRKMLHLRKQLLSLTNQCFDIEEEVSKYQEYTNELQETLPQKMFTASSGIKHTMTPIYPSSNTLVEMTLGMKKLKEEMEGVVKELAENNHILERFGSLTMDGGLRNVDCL

[11] = target: Bone morphogenetic protein receptor type-1B (Homo sapiens) (UniProt O00238); test: Inhibition of BMPR1B at 1 uM
[12] = system: T3, Receptor-type tyrosine-protein kinase FLT3 (Homo sapiens), P36888 [K663Q]; test: Inhibition of FLT3 K663Q mutant at 1 uM
T3 sequence (whole entry): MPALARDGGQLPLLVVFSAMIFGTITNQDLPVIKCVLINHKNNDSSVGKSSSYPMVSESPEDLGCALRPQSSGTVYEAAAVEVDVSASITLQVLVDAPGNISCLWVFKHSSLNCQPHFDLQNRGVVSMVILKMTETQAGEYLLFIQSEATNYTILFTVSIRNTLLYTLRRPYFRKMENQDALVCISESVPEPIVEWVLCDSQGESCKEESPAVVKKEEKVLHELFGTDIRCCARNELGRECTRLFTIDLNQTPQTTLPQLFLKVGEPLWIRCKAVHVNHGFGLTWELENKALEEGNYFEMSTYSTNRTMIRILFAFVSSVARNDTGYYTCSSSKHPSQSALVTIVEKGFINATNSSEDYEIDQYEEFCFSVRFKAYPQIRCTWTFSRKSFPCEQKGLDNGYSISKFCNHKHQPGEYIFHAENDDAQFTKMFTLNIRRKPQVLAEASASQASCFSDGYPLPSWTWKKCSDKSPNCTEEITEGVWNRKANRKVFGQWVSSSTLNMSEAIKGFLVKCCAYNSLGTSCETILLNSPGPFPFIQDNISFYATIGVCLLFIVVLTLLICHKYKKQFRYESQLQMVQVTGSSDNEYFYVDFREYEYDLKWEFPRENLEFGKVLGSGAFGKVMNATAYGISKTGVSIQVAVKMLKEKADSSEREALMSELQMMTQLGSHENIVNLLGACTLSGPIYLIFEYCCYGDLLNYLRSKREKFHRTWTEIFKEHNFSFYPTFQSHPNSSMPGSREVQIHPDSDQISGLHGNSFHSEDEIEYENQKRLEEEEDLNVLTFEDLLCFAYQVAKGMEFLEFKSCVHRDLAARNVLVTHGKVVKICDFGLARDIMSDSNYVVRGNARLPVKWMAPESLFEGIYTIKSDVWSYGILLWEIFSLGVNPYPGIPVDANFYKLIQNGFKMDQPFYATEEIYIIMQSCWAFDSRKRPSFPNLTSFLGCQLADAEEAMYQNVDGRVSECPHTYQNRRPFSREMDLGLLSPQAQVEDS

[13] = system: Phosphatidylinositol 4,5-bisphosphate 3-kinase catalytic subunit alpha isoform (Homo sapiens), P42336 [E542K]; test: Inhibition of PIK3CA E542K mutant at 1 uM
Chain of Phosphatidylinositol 4,5-bisphosphate 3-kinase catalytic subunit alpha isoform (Homo sapiens), P42336 [E542K] (P42336 whole entry E542K, canonical isoform): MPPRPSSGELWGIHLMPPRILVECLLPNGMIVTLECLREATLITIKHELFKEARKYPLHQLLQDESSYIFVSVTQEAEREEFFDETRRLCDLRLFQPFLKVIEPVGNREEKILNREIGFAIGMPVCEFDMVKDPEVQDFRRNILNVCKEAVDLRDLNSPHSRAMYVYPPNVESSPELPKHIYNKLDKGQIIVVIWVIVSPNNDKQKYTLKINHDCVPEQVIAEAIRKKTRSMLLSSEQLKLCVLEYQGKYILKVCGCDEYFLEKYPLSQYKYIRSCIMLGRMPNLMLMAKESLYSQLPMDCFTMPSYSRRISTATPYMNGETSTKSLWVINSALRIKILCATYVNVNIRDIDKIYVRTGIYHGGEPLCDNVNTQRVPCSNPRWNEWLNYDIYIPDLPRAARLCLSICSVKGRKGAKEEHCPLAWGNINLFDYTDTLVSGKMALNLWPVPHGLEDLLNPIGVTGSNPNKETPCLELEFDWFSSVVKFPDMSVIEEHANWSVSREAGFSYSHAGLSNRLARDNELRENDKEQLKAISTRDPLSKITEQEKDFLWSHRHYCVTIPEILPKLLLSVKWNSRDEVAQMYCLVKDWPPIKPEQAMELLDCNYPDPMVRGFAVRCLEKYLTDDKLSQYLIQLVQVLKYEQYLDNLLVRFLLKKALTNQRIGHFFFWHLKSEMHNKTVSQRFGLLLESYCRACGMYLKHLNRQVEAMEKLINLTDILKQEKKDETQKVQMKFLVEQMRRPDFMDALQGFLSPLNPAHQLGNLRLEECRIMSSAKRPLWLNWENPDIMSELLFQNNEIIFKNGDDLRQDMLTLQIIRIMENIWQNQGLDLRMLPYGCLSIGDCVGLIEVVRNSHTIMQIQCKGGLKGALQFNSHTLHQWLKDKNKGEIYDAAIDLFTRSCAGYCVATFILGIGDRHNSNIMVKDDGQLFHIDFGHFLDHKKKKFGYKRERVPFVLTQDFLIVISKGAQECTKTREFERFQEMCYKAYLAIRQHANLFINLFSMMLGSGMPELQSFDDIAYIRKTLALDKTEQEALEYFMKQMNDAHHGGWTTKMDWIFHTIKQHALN

Chain of Serine/threonine-protein kinase PLK2 (Homo sapiens) (Q9NYY3 whole entry, looked up): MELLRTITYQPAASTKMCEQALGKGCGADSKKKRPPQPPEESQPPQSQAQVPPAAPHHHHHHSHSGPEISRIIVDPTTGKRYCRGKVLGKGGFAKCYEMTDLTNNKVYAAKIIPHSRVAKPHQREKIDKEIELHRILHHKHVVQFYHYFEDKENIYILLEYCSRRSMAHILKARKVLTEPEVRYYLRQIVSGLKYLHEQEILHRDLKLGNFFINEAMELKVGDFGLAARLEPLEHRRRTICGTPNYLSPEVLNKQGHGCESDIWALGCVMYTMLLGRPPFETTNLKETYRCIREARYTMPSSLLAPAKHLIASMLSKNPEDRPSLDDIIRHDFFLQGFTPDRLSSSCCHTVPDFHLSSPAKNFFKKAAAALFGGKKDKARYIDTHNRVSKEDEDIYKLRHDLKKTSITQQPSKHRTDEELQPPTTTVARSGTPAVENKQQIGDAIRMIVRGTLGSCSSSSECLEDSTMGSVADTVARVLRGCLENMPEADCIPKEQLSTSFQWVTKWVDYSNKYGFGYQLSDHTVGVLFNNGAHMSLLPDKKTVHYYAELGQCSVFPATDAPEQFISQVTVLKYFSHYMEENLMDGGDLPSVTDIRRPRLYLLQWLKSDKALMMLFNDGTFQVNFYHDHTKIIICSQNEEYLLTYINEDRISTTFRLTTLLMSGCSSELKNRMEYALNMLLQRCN
Chain of Calcium/calmodulin-dependent protein kinase type II subunit delta (Homo sapiens) (Q13557 whole entry): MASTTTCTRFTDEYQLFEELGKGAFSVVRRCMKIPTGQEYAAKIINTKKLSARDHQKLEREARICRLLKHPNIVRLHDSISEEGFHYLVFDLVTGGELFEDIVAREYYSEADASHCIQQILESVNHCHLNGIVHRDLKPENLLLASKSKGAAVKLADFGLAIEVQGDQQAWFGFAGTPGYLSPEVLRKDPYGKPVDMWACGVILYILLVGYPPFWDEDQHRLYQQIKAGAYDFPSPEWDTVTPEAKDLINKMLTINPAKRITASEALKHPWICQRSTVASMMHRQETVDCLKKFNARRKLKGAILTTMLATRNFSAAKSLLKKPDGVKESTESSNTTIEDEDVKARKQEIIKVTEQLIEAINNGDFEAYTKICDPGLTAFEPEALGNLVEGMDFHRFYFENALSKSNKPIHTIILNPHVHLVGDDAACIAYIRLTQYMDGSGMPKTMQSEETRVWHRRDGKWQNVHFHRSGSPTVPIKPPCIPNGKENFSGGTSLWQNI
Chain of Receptor-interacting serine/threonine-protein kinase 2 (Homo sapiens) (O43353 whole entry, the tested form may be a part): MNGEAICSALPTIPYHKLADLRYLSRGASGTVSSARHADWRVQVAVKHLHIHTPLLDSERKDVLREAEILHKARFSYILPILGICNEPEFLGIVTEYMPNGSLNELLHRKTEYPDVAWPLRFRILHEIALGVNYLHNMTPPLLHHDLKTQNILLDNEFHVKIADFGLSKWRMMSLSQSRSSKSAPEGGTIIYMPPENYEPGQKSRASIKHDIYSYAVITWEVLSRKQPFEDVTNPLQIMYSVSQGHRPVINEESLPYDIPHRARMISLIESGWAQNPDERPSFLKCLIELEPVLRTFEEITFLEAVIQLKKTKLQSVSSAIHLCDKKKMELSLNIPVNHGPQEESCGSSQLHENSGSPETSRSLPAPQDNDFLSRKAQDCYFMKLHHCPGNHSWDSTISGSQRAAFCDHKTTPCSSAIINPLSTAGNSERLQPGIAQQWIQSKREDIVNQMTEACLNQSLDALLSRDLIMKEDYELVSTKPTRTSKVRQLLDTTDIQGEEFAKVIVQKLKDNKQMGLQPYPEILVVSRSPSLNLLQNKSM
Chain of Microtubule-associated serine/threonine-protein kinase 1 (Homo sapiens) (Q9Y2H9 whole entry, looked up, the tested form may be a part): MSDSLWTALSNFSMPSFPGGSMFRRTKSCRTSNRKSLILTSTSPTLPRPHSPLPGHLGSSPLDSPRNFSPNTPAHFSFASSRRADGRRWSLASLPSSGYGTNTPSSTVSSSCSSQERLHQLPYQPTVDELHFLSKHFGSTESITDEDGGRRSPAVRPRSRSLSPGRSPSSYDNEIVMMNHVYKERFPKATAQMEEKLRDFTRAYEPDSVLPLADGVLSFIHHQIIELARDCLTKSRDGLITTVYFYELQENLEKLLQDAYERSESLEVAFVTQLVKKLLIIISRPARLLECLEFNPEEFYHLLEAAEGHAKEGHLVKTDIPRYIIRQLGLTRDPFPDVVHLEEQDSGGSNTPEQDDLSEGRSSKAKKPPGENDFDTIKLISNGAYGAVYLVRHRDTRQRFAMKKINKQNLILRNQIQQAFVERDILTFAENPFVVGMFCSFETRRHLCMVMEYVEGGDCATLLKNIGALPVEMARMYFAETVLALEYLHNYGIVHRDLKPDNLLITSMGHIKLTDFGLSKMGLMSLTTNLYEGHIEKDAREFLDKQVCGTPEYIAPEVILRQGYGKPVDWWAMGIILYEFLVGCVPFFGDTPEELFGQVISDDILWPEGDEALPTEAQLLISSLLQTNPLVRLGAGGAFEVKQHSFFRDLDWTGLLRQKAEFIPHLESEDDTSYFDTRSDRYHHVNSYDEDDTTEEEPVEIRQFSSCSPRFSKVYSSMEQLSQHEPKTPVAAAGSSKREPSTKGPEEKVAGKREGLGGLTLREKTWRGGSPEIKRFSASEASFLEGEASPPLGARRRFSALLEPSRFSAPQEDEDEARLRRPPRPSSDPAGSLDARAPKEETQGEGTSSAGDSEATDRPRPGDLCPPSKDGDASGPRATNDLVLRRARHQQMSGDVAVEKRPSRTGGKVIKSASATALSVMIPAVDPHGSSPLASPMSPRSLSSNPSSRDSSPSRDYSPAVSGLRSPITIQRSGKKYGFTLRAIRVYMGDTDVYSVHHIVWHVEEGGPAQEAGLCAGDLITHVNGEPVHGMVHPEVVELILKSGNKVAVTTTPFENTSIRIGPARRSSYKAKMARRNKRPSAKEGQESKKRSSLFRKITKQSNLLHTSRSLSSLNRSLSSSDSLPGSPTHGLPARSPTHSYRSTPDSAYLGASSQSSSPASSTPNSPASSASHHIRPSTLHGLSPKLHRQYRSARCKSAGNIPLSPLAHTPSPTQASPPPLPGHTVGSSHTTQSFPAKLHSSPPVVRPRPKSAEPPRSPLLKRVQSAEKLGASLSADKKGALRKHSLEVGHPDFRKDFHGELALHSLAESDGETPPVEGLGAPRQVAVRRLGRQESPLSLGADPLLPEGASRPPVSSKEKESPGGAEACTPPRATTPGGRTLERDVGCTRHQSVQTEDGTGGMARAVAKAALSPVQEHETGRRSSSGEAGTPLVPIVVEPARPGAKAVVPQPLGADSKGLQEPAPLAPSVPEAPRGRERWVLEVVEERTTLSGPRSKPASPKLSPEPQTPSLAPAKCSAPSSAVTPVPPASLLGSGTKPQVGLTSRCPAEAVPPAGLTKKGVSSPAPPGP
Chain of Phosphatidylinositol 4,5-bisphosphate 3-kinase catalytic subunit alpha isoform (Homo sapiens), P42336 [E545K] (P42336 whole entry E545K, canonical isoform): as the sequence (P42336 whole entry E542K, canonical isoform) above, with K542E, E545K counted along it
Chain of Bone morphogenetic protein receptor type-1B (Homo sapiens) (O00238 whole entry): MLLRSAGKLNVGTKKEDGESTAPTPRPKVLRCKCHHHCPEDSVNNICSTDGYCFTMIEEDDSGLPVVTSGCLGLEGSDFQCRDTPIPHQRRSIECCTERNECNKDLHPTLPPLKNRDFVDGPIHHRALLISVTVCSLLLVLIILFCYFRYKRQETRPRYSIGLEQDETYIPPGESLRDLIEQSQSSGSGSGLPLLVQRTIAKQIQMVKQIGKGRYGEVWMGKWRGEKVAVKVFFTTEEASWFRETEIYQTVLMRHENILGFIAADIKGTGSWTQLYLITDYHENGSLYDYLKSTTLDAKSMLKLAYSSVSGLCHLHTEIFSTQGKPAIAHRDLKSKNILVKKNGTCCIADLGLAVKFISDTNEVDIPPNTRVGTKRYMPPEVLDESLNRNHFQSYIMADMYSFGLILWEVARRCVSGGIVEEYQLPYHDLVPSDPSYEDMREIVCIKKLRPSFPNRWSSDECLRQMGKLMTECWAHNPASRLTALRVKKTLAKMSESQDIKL

SMILES	inhibition [1] [%]	inhibition [2] [%]	inhibition [3] [%]	inhibition [4] [%]	inhibition [5] [%]	inhibition [6] [%]	inhibition [7] [%]	inhibition [8] [%]	inhibition [9] [%]	inhibition [10] [%]	inhibition [11] [%]	inhibition [12] [%]	inhibition [13] [%]
CN1CCN(c2ccc(-c3cnc4c(c3)N(Cc3cc(F)ccc3F)CCN4)cn2)CC1	< 50	< 50	< 50	< 50	< 50	< 50	< 50	< 50	< 50	< 50	< 50	80	< 50
O=C(c1ccc(-c2cnc3c(c2)N(Cc2cc(Cl)ccc2C(F)(F)F)CCN3)cc1)N1CCC(N2CCCC2)CC1			< 50	< 50	< 50	< 50			< 50				
O=C(c1ccc(-c2cnc3c(c2)N(Cc2cc(Cl)ccc2C(F)(F)F)CCN3)cc1)N1CCCCC1	< 50		< 50	< 50	< 50	< 50			< 50				
CN1CCN(c2ccc(-c3cnc4c(c3)N(Cc3c(F)ccc(F)c3Cl)CCN4)cn2)CC1	< 50	< 50	< 50	< 50	< 50	< 50	< 50	< 50	< 50	< 50	< 50	70	< 50
COC1CCN(C(=O)c2ccc(-c3cnc4c(c3)N(Cc3cc(Cl)ccc3C(F)(F)F)CCN4)cc2)CC1	< 50		< 50	< 50	< 50	< 50			< 50				
O=C(O)c1ccc(-c2cnc3c(c2)N(Cc2cc(Cl)ccc2C(F)(F)F)CCN3)cc1	< 50		< 50	< 50	< 50	< 50			< 50				
CC(=O)N1CCN(c2cc(-c3cnc4c(c3)N(Cc3cc(Cl)ccc3C(F)(F)F)CCN4)ccn2)CC1	< 50	< 50	< 50	< 50	< 50	< 50	82	< 50	< 50	< 50	< 50	93	< 50
FC(F)(F)c1ccc(Cl)cc1CN1CCNc2ncc(-c3ccnc(N4CCNCC4)c3)cc21	< 50	< 50	< 50	< 50	< 50	< 50	< 50	< 50	< 50	< 50	< 50	98	< 50
CN1CCN(c2ccc(-c3cnc4c(c3)N(Cc3cc(Cl)ccc3C(F)(F)F)CCN4)cn2)CC1	< 50	< 50	< 50	< 50	< 50	< 50	< 50	< 50	< 50	< 50	< 50	92	< 50
CN1CCN(c2ccc(-c3cnc4c(c3)N(Cc3cc(Cl)ccc3Cl)CCN4)cn2)CC1	< 50	< 50	< 50	< 50	< 50	< 50	< 50	< 50	< 50	< 50	< 50	93	< 50
